From ChEMBL document CHEMBL2434866, “Synthesis, antibacterial and antioxidant activities of new 1-alkyl-4-(1-alkyl-4-oxo-1,4-dihydroquinolin-2-yl)pyridinium bromides” (2013)
Active and inactive are the calls of the source. The calls are words filed in the database; no cut-off is given here.

Columns and labels:
[1] = Antioxidant activity assessed as trolox equivalent of ferric ion reducing activity using fe2+-TPTZ at 1 mg/ml after 20 mins by FRAP assay; type: functional
Procedure, shortened: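 Sample at 1 mg/mL was mixed with reagent, kept 20 min at room temperature, and read at 595 nm against a water blank. Triplicates were corrected for reagent and sample blanks. TEAC came from a five-point Trolox calibration curve.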

Klebsiella pneumoniae [2] = test: Antibacterial activity against Klebsiella pneumoniae ATCC 13883 assessed as growth inhibition after 18 to 24 hrs by microdilution assay; type: functional
Procedure, shortened: (§1)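 Broth microdilution MIC in LB medium at pH 7.2. Compounds came from DMSO stocks and were serially diluted from 1000 to 7.8 (final). Inoculum was mid-log cells diluted to OD600 0.004 (about 5 × 10^5 CFU/mL). Plates were incubated at 37 °C for 18–24 h. MIC was the last dilution without visible turbidity. Controls were DMSO solvent, medium ± antibiotic, and ampicillin.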

Pseudomonas aeruginosa [3] = test: Antibacterial activity against Pseudomonas aeruginosa ATCC 27853 assessed as growth inhibition after 18 to 24 hrs by microdilution assay; type: functional; procedure, shortened: as §1
Staphylococcus aureus [4] = test: Antibacterial activity against Staphylococcus aureus ATCC 25923 assessed as growth inhibition after 18 to 24 hrs by microdilution assay; type: functional; procedure, shortened: as §1
Proteus vulgaris [5] = test: Antibacterial activity against Proteus vulgaris ATCC 13315 assessed as growth inhibition after 18 to 24 hrs by microdilution assay; type: functional; procedure, shortened: as §1
[6] = system: Radical scavenging activity; test: Antioxidant activity assessed as DPPH radical scavenging activity after 50 mins; type: functional
Procedure, shortened: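 DPPH• in methanol was mixed 1:1 with sample at five final concentrations (6.25–100.00), vortexed, and kept 50 min at room temperature. Absorbance was read at 517 nm and plotted against concentration, with reagent-blank and solvent controls. SC50 was read from the graph as the concentration halving the initial DPPH•.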

Bacillus spizizenii [7] = test: Antibacterial activity against Bacillus subtilis ATCC 6633 assessed as growth inhibition after 18 to 24 hrs by microdilution assay; type: functional; procedure, shortened: as §1
Enterococcus faecalis [8] = test: Antibacterial activity against Enterococcus faecalis ATCC 29212 assessed as growth inhibition after 18 to 24 hrs by microdilution assay; type: functional; procedure, shortened: as §1
Klebsiella pneumoniae [9] = test: Antibacterial activity against Klebsiella pneumoniae ATCC 13883 assessed as growth inhibition at 100 ug/mL after 18 to 24 hrs by microdilution assay; type: functional, organism-based
Enterococcus faecalis [10] = test: Antibacterial activity against Enterococcus faecalis ATCC 29212 assessed as growth inhibition at 100 ug/mL after 18 to 24 hrs by microdilution assay; type: functional, organism-based
Staphylococcus aureus [11] = test: Antibacterial activity against Staphylococcus aureus ATCC 25923 assessed as growth inhibition at 100 ug/mL after 18 to 24 hrs by microdilution assay; type: functional, organism-based
Pseudomonas aeruginosa [12] = test: Antibacterial activity against Pseudomonas aeruginosa ATCC 27853 assessed as growth inhibition at 100 ug/mL after 18 to 24 hrs by microdilution assay; type: functional, organism-based
Proteus vulgaris [13] = test: Antibacterial activity against Proteus vulgaris ATCC 13315 assessed as growth inhibition at 100 ug/mL after 18 to 24 hrs by microdilution assay; type: functional, organism-based
Bacillus spizizenii [14] = test: Antibacterial activity against Bacillus subtilis ATCC 6633 assessed as growth inhibition at 100 ug/mL after 18 to 24 hrs by microdilution assay; type: functional

| Compound | Activity [1] [equiv] | MIC (Klebsiella pneumoniae [2]) [µg/mL] | MIC (Pseudomonas aeruginosa [3]) [µg/mL] | MIC (Staphylococcus aureus [4]) [µg/mL] | MIC (Proteus vulgaris [5]) [µg/mL] | SC50 [6] [µg/mL] | MIC (Bacillus spizizenii [7]) [µg/mL] | MIC (Enterococcus faecalis [8]) [µg/mL] | growth inhibition (GI) (Klebsiella pneumoniae [9]) | growth inhibition (GI) (Enterococcus faecalis [10]) | growth inhibition (GI) (Staphylococcus aureus [11]) | growth inhibition (GI) (Pseudomonas aeruginosa [12]) | growth inhibition (GI) (Proteus vulgaris [13]) | growth inhibition (GI) (Bacillus spizizenii [14]) |
| --- | --- | --- | --- | --- | --- | --- | --- | --- | --- | --- | --- | --- | --- | --- |
| CCCCCCCn1c(-c2cc[n+](CCCCCCC)cc2)cc(=O)c2ccccc21.[Br-] | 59 | 62.5 | 62.5 | 31.2 | 125 | 56 | 62.5 | 62.5 | – | – | – | – | – | – |
| CCCCCCCCCn1c(-c2cc[n+](CCCCCCCCC)cc2)cc(=O)c2ccccc21.[Br-] | 59 | 31.2 | 62.5 | 31.2 | 31.2 | 55 | 62.5 | 62.5 | – | – | – | – | – | – |
| CCCCCCCCCCn1c(-c2cc[n+](CCCCCCCCCC)cc2)cc(=O)c2ccccc21.[Br-] | 40 | 62.5 | 31.2 | 62.5 | 62.5 | 78 | 62.5 | 125 | – | – | – | – | – | – |
| CCCCCCCCCCCCCCn1c(-c2cc[n+](CCCCCCCCCCCCCC)cc2)cc(=O)c2ccccc21.[Br-] | 14 | 500 | 500 | 500 | 500 | 72 | 500 | 250 | – | – | – | – | – | – |
| CCCCCCCCCCCCn1c(-c2cc[n+](CCCCCCCCCCCC)cc2)cc(=O)c2ccccc21.[Br-] | 39 | 125 | 125 | 125 | 125 | 82 | 250 | 125 | – | – | – | – | – | – |
| Nc1ccccc1C(=O)/C=C/c1ccncc1 | 43 | – | – | – | – | 130 | – | – | – | – | – | – | – | – |
| CCCCCCCCCCCn1c(-c2cc[n+](CCCCCCCCCCC)cc2)cc(=O)c2ccccc21.[Br-] | 44 | 125 | 62.5 | 62.5 | 31.2 | 72 | 125 | 125 | – | – | – | – | – | – |
| O=c1cc(-c2ccncc2)[nH]c2ccccc12 | 46 | – | – | – | – | 133 | – | – | – | – | – | – | – | – |
| CCCCCCCCn1c(-c2cc[n+](CCCCCCCC)cc2)cc(=O)c2ccccc21.[Br-] | 59 | 31.2 | 31.2 | 15.6 | 31.2 | 85 | 31.2 | 62.5 | – | – | – | – | – | – |
| CCCCCCCCCCCCCCCn1c(-c2cc[n+](CCCCCCCCCCCCCCC)cc2)cc(=O)c2ccccc21.[Br-] | 66 | 250 | 500 | 500 | 500 | 133 | 500 | 250 | – | – | – | – | – | – |
| CCCCCn1c(-c2cc[n+](CCCCC)cc2)cc(=O)c2ccccc21.[Br-] | 94 | 31.2 | 15.6 | 15.6 | 62.5 | 112 | 62.5 | 62.5 | – | – | – | – | – | – |
| CCCCCCn1c(-c2cc[n+](CCCCCC)cc2)cc(=O)c2ccccc21.[Br-] | 141 | 15.6 | 7.8 | 7.8 | 62.5 | 56 | 31.2 | 31.2 | – | – | – | – | – | – |
| CCCCCCCCCCCCCn1c(-c2cc[n+](CCCCCCCCCCCCC)cc2)cc(=O)c2ccccc21.[Br-] | 53 | 250 | 250 | 250 | 250 | 45 | 250 | 250 | – | – | – | – | – | – |
| CC1(C)S[C@@H]2[C@H](NC(=O)[C@H](N)c3ccccc3)C(=O)N2[C@H]1C(=O)O | – | – | – | – | – | – | – | – | Active | Active | Active | Active | Active | Active |
